From ChEMBL document CHEMBL1158082, “Cytotoxic hypothemycin analogues from Hypomyces subiculosus” (J Nat Prod, 2006) come the findings set out here.

Holding throughout (assay type): functional, cell-based
One assay deals with SK-OV-3. Briefly: Cytotoxicity against human SKOV3 cells. The gist of the method:
(§1)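 Cells were kept in McCoy's 5A with 10% FBS and 2 mM L-glutamine at 37 °C and 5% CO2. About 4000 cells per well were plated and left to adhere overnight. Compounds from 50 mM DMSO stocks were diluted in medium (dilution series 100 µM to 0.1 pM, before addition) and added in duplicate. After 72 h, viability was read by CellTiter-Glo luminescence at room temperature.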

The next assay concerns COLO-829. Briefly: Cytotoxicity against human COLO829 cells. The gist of the method: as §1
The test system of a further assay is HT-29. Put plainly: Cytotoxicity against human HT-29 cells. The gist of the method:
as §1

For the molecule `COc1cc(O)c2c(c1)[C@H]1O[C@@H]1CCCC(=O)CCC[C@H](C)OC2=O`, the IC50 with SK-OV-3 is > 100000 nM.
As for `C[C@H]1C/C=C/[C@@H](O)[C@@H](O)CC[C@H]2O[C@@H]2c2cc(O)cc(O)c2C(=O)O1`, the IC50 in the assay with COLO-829, in the assay with SK-OV-3 and in the assay with HT-29 was > 100000 nM in each case.
On to `C[C@H]1C/C=C\C(=O)[C@@H](O)[C@@H](O)C[C@H]2O[C@@H]2c2cc(O)cc(O)c2C(=O)O1`, for which the IC50 with COLO-829 was determined as 38 nM; in the assay with SK-OV-3, 1800 nM; in the assay on HT-29 it was 100 nM.
The matching figures for `COc1cc(O)c2c(c1)[C@H]1O[C@@H]1C[C@H](O)[C@H](O)C(=O)/C=C\C[C@H](C)OC2=O` [HYPOTHEMYCIN]: 70 nM, 5900 nM and 150 nM.

The IC50 is the concentration that inhibits the measured activity by half. A higher IC50 goes with weaker potency in that assay.
